# Assay results from ChEMBL document CHEMBL1649578, “Biofilm formation and effect of caspofungin on biofilm structure of Candida species bloodstream isolates” (2009).
# Activity calls are given as the source filed them. No cut-off for these calls is given here.
# Experiments:
# [1] = tested on: Candida albicans; test: Antifungal activity against Candida albicans isolate CA4 planktonic cells after 48 hrs by broth microdilution method; assay type: functional; conditions: isolate CA4, 48 h
# How it was run: (§1)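 Isolates grown on Sabouraud dextrose agar 24 h at 37°C. MIC is the lowest concentration giving a significant turbidity reduction versus control at 48 h.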
# [2] = tested on: Candida parapsilosis; test: Antifungal activity against Candida parapsilosis isolate CP1 planktonic cells after 48 hrs by broth microdilution method; assay type: functional; conditions: Lodderomyces parapsilosis, isolate CP1, 48 h; how it was run: as §1
# [3] = tested on: Candida tropicalis; test: Antifungal activity against Candida tropicalis isolate CT8 planktonic cells after 48 hrs by broth microdilution method; assay type: functional; conditions: isolate CT8, 48 h
# How it was run: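 CLSI broth microdilution in RPMI 1640; isolate plated on Sabouraud dextrose agar 24 h at 37°C. Drug stock in sterile saline diluted in RPMI, 16 to 0.0625 μg/ml tested. MIC read at 48 h as lowest concentration giving significant turbidity reduction versus control well.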
# [4] = tested on: Candida albicans; test: Antifungal activity against Candida albicans isolate CA4 biofilm after 48 hrs by XTT assay; assay type: functional; conditions: isolate CA4, 48 h
# How it was run: (§2)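 Biofilms of clinical bloodstream isolates grown 24 h in RPMI 1640 (MOPS, pH 7.0) on human-serum-preconditioned silicone disks, after 1.5 h attachment at 37°C from 1 × 10^6 CFU/ml. Washed disks exposed 48 h at 35°C on rocker to 10 doubling dilutions, 0.25–128 μg/ml. XTT-menadione reduction 2 h at 37°C, A490; concentration giving 50% reduction of metabolic activity vs drug-free control; triplicate.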
# [5] = tested on: Candida parapsilosis; test: Antifungal activity against Candida parapsilosis isolate CP1 biofilm after 48 hrs by XTT assay; assay type: functional; conditions: Lodderomyces parapsilosis, isolate CP1, 48 h
# How it was run: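 Biofilms on serum-preconditioned silicone disks in MOPS-buffered RPMI 1640 (pH 7.0), grown 24 h, PBS-washed, then challenged 48 h at 35°C on a rocker with ten doubling caspofungin dilutions, 0.25–128 μg/ml. Metabolic activity read by XTT-menadione reduction, 2 h at 37°C, A490. SMIC taken as the concentration giving 50% reduction in metabolic activity versus drug-free control. Triplicate.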
# [6] = tested on: Candida tropicalis; test: Antifungal activity against Candida tropicalis isolate CT8 biofilm after 48 hrs by XTT assay; assay type: functional; conditions: isolate CT8, 48 h; how it was run: as §2
# [7] = tested on: Candida albicans; test: Ratio of SMIC for Candida albicans isolate CA4 biofilm to MIC for Candida albicans isolate CA4 planktonic cells; assay type: functional
# [8] = tested on: Candida parapsilosis; test: Ratio of SMIC for Candida parapsilosis isolate CP1 biofilm to MIC for Candida parapsilosis isolate CP1 planktonic cells; assay type: functional
# [9] = tested on: Candida tropicalis; test: Ratio of SMIC for Candida tropicalis isolate CT8 biofilm to MIC for Candida tropicalis isolate CT8 planktonic cells; assay type: functional
# [10] = tested on: Candida albicans; test: Antifungal activity against Candida albicans isolate CA4 biofilm assessed as appearance of collapsed blastospore at 1 ug/ml after 48 hrs by scanning electron microscopy; assay type: functional, organism-based
# How it was run: (§3)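 Silicone disks preconditioned 24 h at 37°C in heat-inactivated human serum, seeded with 1 × 10^6 CFU/ml in MOPS-buffered RPMI 1640 (pH 7.0), 1.5 h attachment at 37°C with shaking, then grown 24 h. Washed biofilms exposed to 1.0, 16 or 128 μg/ml caspofungin in RPMI 1640, 48 h at 35°C on a rocker. Untreated controls in RPMI only. Fixed in 5% glutaraldehyde/cacodylate (pH 6.2), ethanol-dehydrated, HMDS air-dried, examined by SEM. Run in triplicate.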
# [11] = tested on: Candida albicans; test: Antifungal activity against Candida albicans isolate CA4 biofilm assessed as appearance of collapsed blastospore at 16 ug/ml after 48 hrs by scanning electron microscopy; assay type: functional, organism-based; how it was run: as §3
# [12] = tested on: Candida albicans; test: Antifungal activity against Candida albicans isolate CA4 biofilm assessed as assessed as appearance of increased number of small blastospore at 128 ug/ml after 48 hrs by scanning electron microscopy; assay type: functional, organism-based; how it was run: as §3
# [13] = tested on: Candida tropicalis; test: Antifungal activity against Candida tropicalis isolate CT8 biofilm assessed as appearance of collapsed cell wall at 1 ug/ml after 48 hrs by scanning electron microscopy; assay type: functional, organism-based; how it was run: as §3
# [14] = tested on: Candida tropicalis; test: Antifungal activity against Candida tropicalis isolate CT8 biofilm assessed as change in cellular morphology at 16 ug/ml after 48 hrs by scanning electron microscopy; assay type: functional, organism-based; how it was run: as §3
# [15] = tested on: Candida tropicalis; test: Antifungal activity against Candida tropicalis isolate CT8 biofilm assessed as change in cellular morphology at 128 ug/ml after 48 hrs by scanning electron microscopy; assay type: functional, organism-based; how it was run: as §3
# [16] = tested on: Candida parapsilosis; test: Antifungal activity against Candida parapsilosis isolate CP1 biofilm assessed as change in cellular morphology at 1 ug/ml after 48 hrs by scanning electron microscopy; assay type: functional, organism-based; how it was run: as §3
# [17] = tested on: Candida parapsilosis; test: Antifungal activity against Candida parapsilosis isolate CP1 biofilm assessed as change in cellular morphology at 16 ug/ml after 48 hrs by scanning electron microscopy; assay type: functional, organism-based; how it was run: as §3
# [18] = tested on: Candida albicans; test: Antifungal activity against Candida albicans isolate CA4 biofilm assessed as viable fungal count per cm2 of silicone disk at 0.25 ug/ml after 48 hrs […]; assay type: functional
# How it was run: (§4)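 Biofilms grown on serum-preconditioned silicone disks in RPMI 1640 for 24 h, PBS-washed, then exposed 48 h at 35°C on a rocker to caspofungin doubling dilutions spanning 0.25–128 μg/ml. Disks washed and sonicated/vortexed in PBS to release cells. Suspensions diluted in Butterfield buffer and plated on Sabouraud dextrose agar. Viable counts from three disks averaged as CFU/cm2.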
# [19] = tested on: Candida albicans; test: Antifungal activity against Candida albicans isolate CA4 biofilm assessed as viable fungal count per cm2 of silicone disk at 0.5 ug/ml after 48 hrs […]; assay type: functional; how it was run: as §4
# [20] = tested on: Candida albicans; test: Antifungal activity against Candida albicans isolate CA4 biofilm assessed as viable fungal count per cm2 of silicone disk at 1 ug/ml after 48 hrs […]; assay type: functional; how it was run: as §4
# [21] = tested on: Candida albicans; test: Antifungal activity against Candida albicans isolate CA4 biofilm assessed as viable fungal count per cm2 of silicone disk at 2 ug/ml after 48 hrs […]; assay type: functional; how it was run: as §4
# [22] = tested on: Candida albicans; test: Antifungal activity against Candida albicans isolate CA4 biofilm assessed as viable fungal count per cm2 of silicone disk at 4 ug/ml after 48 hrs […]; assay type: functional; how it was run: as §4
# [23] = tested on: Candida albicans; test: Antifungal activity against Candida albicans isolate CA4 biofilm assessed as viable fungal count per cm2 of silicone disk at 8 ug/ml after 48 hrs […]; assay type: functional; how it was run: as §4
# [24] = tested on: Candida albicans; test: Antifungal activity against Candida albicans isolate CA4 biofilm assessed as viable fungal count per cm2 of silicone disk at 16 ug/ml after 48 hrs […]; assay type: functional; how it was run: as §4
structure (smiles),measurement,setting,value
CC[C@H](C)C[C@H](C)CCCCCCCCC(=O)N[C@H]1C[C@@H](O)[C@@H](NCCN)NC(=O)[C@@H]2[C@@H](O)CCN2C(=O)[C@H]([C@H](O)CCN)NC(=O)[C@H]([C@H](O)[C@@H](O)c2ccc(O)cc2)NC(=O)[C@@H]2C[C@@H](O)CN2C(=O)[C@H]([C@@H](C)O)NC1=O [CASPOFUNGIN],MIC,[1],0.0625 µg/mL
same,MIC,[2],0.25 µg/mL
same,MIC,[3],0.0625 µg/mL
same,MIC,[4],0.5 µg/mL
same,MIC,[5],4 µg/mL
same,MIC,[6],0.25 µg/mL
same,Ratio,[7],2
same,Ratio,[8],2
same,Ratio,[9],16
same,Activity,[10],Active
same,Activity,[11],Active
same,Activity,[12],Active
same,Activity,[13],Active
same,Activity,[14],Active
same,Activity,[15],inactive
same,Activity,[16],inactive
same,Activity,[17],Active
same,log10cfu,[18],4.4
same,log10cfu,[19],3.4
same,log10cfu,[20],3.3
same,log10cfu,[21],4.7
same,log10cfu,[22],5.3
same,log10cfu,[23],5.6
same,log10cfu,[24],6.2
